Sampled rows, rich in hits. Any-hit rate of the full collection: about 6.3%.
RORA act: RORA (human) activation; CHO-K1 Gal4-RORA LBD luciferase reporter, luminescence; percent increase over mock-subtracted basal signal; activation, % at 10 µM; 65,000 compounds, 1.5% hits; AID 560;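 active = activation above the mean of all tested compounds plus 3 SD, cut at about 49% in these data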;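 note: 0% = DMSO-treated RORA cells and 100% = added signal equal to DMSO minus mock-transfected cells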
M1 agonist: activates the M1 muscarinic receptor; B-score at 10 µM; AID 626; CHO-M1 cells, Fluo-4 calcium fluorescence, agonist mode; stronger effect = higher value; 64,000 compounds, 3% hits;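 active = fluorescence rise, raw or as B-score row- and column-corrected plate score, outside the 99.7% band of its plate's samples, either direction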
M1 antagonist: antagonists of rat M1 muscarinic receptor | P08482 | CHO-M1 cells, Fluo-4 calcium, ACh EC80 antagonist mode; stronger effect = lower value | B-score at 10 µM | AID 628 | 64,000 compounds, 3.4% hits;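 active = calcium fluorescence response, raw or row-and-column corrected B-score, differing from the plate sample mean either way at a set confidence level, mostly lower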
Target sequence (P08482 whole entry, looked up): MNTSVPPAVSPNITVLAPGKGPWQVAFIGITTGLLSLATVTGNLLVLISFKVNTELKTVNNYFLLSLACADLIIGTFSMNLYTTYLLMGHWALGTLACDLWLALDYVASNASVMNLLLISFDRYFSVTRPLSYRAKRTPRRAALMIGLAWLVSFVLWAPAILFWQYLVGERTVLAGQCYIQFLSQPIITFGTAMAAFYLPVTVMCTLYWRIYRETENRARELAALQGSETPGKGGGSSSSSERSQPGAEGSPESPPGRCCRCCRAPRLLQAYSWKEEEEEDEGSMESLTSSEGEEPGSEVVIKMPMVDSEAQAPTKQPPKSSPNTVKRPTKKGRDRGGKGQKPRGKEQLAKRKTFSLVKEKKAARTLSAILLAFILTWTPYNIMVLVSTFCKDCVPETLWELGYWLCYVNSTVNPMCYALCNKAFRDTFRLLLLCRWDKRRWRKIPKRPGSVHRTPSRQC
SF-1 act: activates the human nuclear receptor SF-1 | AID 522 | CHO-K1 Gal4-SF-1 LBD luciferase reporter; % increase over DMSO SF-1-specific signal | activation, % at 10 µM | 65,000 compounds, 1.9% hits | Q13285;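 active = activation above the mean activation of all tested compounds plus 3 SD, cut at about 50% in these data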
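Assay system: CHO-K1 cells co-transfected with Gal4 DBD–human SF-1 LBD, 5xGal4 luciferase reporter / Input: 4,000 cells per well / Incubation: 20 h compound exposure at 37 °C after 1 h cell settling / Detection: SteadyLite luciferase luminescence / Control set: DMSO negative control and −SF1 background wells / Replication: one test per compound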
MT1-MMP txn act: MT1-MMP promoter transcription activation; HT1080 MT1-MMP promoter luciferase reporter, luminescence, overnight; stronger effect = higher value; activation factor at 10 µM; 86,000 compounds, 0.16% hits; AID 750;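 active = activation factor of at least 2 for MT1-MMP transcription at 10 µM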
M1 antag confirm: M1 muscarinic receptor (rat) antagonism, confirmed; shares compounds with M1 antagonist; CHO-M1 cells, Fluo-4 calcium, ACh EC80 antagonism; stronger effect = lower value; calcium response (max-min fluorescence) at 10 µM; 1,700 compounds, 43% hits;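 active = calcium response below the same-plate mean of wells given acetylcholine alone at its 80%-effect dose, minus 3 SD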;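 note: raw fluorescence intensity difference in arbitrary instrument units and not normalized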
mGluR4 antag: mGluR4 (human) activity, M1 antagonist secondary assay. 1,700 compounds, 0.9% hits. fluorescence response (max-min) at 10 µM. AID 678. shares compounds with M1 antagonist. CHO-mGluR4 calcium flux, Fluo-4 fluorescence, glutamate EC80; stronger effect = lower value;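 active = fluorescence response below the plate's average for near-maximal glutamate wells, less 3 SD of those wells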;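 note: raw unnormalized fluorescence span taken in the window right after glutamate addition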
* hit, by the source's call; · = no result given.

SMILES	RORA act	M1 agonist	M1 antagonist	SF-1 act	MT1-MMP txn act	M1 antag confirm	mGluR4 antag
COc1cccc(OCCn2c(C)c(/C=N/n3cnnc3)c3ccccc32)c1	28	-0.0076	0.7	11	1	·	·
CCOc1ccc(-c2nnc(-c3ccncc3)o2)cc1	36	0.15	-0.72	39	1.2	·	·
COCCSc1nc2sc3c(c2c(=O)n1-c1ccccc1)CCN(C)C3	-5	-0.84	-3*	-18	1.4	519	231
CS(=O)(=O)Nc1ccccc1C(=O)N1CCN(c2ccccc2)CC1	·	·	·	·	1.1	·	·
CC1CCN(CCC(=O)Nc2ccc(Br)cc2)CC1	-8	-0.031	-0.17	-8	1.2	·	·
CCc1nccn1S(=O)(=O)c1ccc(Br)cc1Br	0	0.07	0.12	3	1.1	·	·
Cc1ccc(NC(=O)CCn2cccc2)cc1Cl	16	-0.29	-0.55	2	1.1	·	·
CCC(C)(C(=O)NC1CCCC1)N(C(=O)c1ccccn1)c1ccccc1 (configuration not stated)	-8	-0.021	-0.81	5	1.2	·	·
COC(=O)c1ccc(C(NC(=O)OCc2ccccc2)/C(C)=C/[C@@H](C)C(=O)NCCN2CCOCC2)cc1 (some centres not stated)	·	·	·	·	1	·	·
CCOc1ccc(-c2nc(-c3ccc(OC)c(OC)c3)no2)cc1OCC	-5	0.24	-0.042	-1	1.3	·	·
CCC(O)CNc1nc(SC)nc2sc3c(c12)CCN(C)C3 (configuration not stated)	19	0.0092	-4.3*	-10	1.1	154*	197
c1ccc(-c2nnc(N3CCN(c4ccccn4)CC3)c3ccccc23)cc1	6	1.4	-4.8*	-11	1.1	358*	171*
C=CCn1c(COc2ccc(Cl)cc2)nnc1SCC(=O)N1CC(=O)Nc2ccccc21	-15	0.2	-0.93*	8	1.3	537	237
Cc1cc(C(=O)CSc2nncs2)c(C)n1-c1c(C)n(C)n(-c2ccccc2)c1=O	-8	-2.4	-9.1*	10	1.2	215*	195
C/C(Sc1nnc(Cc2ccccc2)o1)=C(/O)c1ccccc1	-16	-1.4	0.37	4	1.1	·	·
O=C(C1CCCO1)N1CCN(c2c3c(nc4cc(-c5ccc(F)cc5)nn24)CCC3)CC1 (configuration not stated)	15	1.2	-3.6*	5	1.5	661	243
CCc1nc(-c2ccc(-c3ccc(OC)cc3)nc2OC)no1	7	-0.71	-0.16	10	1.4	·	·
COc1cccc(OC)c1C(=O)N1CCN(Cc2ccccc2C)CC1	4	-0.35	0.44	-22	0.9	·	·
c1cnc(N2CC[N+]3(CCCC3)CC2)nc1	-1	-0.48	-5*	6	1.1	163*	226
CC(C1CC1)N(C(=O)c1ccccc1O)c1ccccc1 (configuration not stated)	-9	-0.36	-3.6*	-21	1	548	218
O=C(Cn1ccc2ccccc2c1=O)N1CCN(Cc2ccc3c(c2)OCO3)CC1	8	0.07	-2.8*	-1	1	570	181
O=C(Nc1ccc(S(=O)(=O)N2CCCCCC2)cc1)C1CCCO1 (configuration not stated)	-15	-0.0033	-3.2*	-7	1.2	654	218
O=c1[nH]c2cccnc2n1Cc1ccccc1	·	·	·	·	0.9	·	·
O=C(CCn1c(=S)[nH]c2ccccc2c1=O)N1CCN(c2ccccn2)CC1	2	0.26	-1.1	14	1.2	·	·
CSC1=Nc2sc3c(c2C2=NCCN12)CC(C)(C)OC3	-20	0.48	-4.6*	4	1.1	420	178
SMILES	RORA act	M1 agonist	M1 antagonist	SF-1 act	MT1-MMP txn act	M1 antag confirm	mGluR4 antag
O=C(OCCN1CCCCC1)c1cc2ccccc2o1	-6	-0.73	-2.4*	-13	1.1	465	238
CCN(CC)CCCNC(=O)c1cc2c(-c3ccc(Cl)cc3)nn(C)c2s1	24	0.033	-6.6*	30	1	419	220
O=C(N/C(=N\O)c1ccccc1)Nc1ccc(Cl)cc1	-12	-0.36	-3.5*	22	1.1	487	210
C/C(=N\S(=O)(=O)c1ccc(C)cc1)N1CCN(S(=O)(=O)c2ccccc2)C1C(C)C (configuration not stated)	·	·	·	·	1.1	·	·
O=C(C1CCCN(Cc2ccccc2Br)C1)N1CCCCC1 (configuration not stated)	-22	0.055	-2.3*	-4	1.2	397*	178
CN1C=CC=C/C1=C1\SC(=S)N(C2CCCCC2)C1=O	·	-0.036	-6.1*	·	·	488*	261
O=C(CSc1nnc(-c2ccco2)n1Cc1ccccc1)c1ccccc1	49*	0.049	-2*	51*	1.7	515	226
CCN(CC)CCCNC(=O)C1c2ccccc2Oc2ccccc21	-16	0.05	-6.8*	4	1.1	192*	255
COc1ccc(CC(=O)OCC(=O)Nc2c(C)n(C)n(-c3ccccc3)c2=O)cc1	0	-0.24	-0.17	2	1.1	·	·
Cc1cc2ncn(C3CC(=O)N(Cc4ccc(N5CCCC5=O)cc4)C3=O)c2cc1C (configuration not stated)	-22	-0.44	-0.72	12	1.1	·	·
CCc1ccc(CN(C)CCc2ccccn2)cc1	-17	0.34	-7.3*	6	1.1	357*	208
COC(=O)c1sc(NC(=O)C2CCCCC2C(=O)O)c(C(=O)OC)c1C (configuration not stated)	-12	-0.0042	0.44	1	1.2	·	·
CCn1c(Cn2nnc(-c3ccccc3)n2)nnc1SCC(=O)Nc1cccc(C(C)=O)c1	3	-0.2	-0.68	-5	1.1	·	·
CCOc1ccccc1NC(=O)CC1Nc2ccccc2NC1=O (configuration not stated)	8	-1.3	-0.37	4	1.2	·	·
CCOc1ccc(-c2nc(=S)[nH][nH]2)cc1	26	1.5	-5.2*	34	1	638	242
Cc1sc2ncnc(NCC(c3ccco3)N(C)C)c2c1C (configuration not stated)	-30	-0.81	-21*	-5	1	582	245
CSc1nc(NCc2ccco2)c2c3c(sc2n1)CN(C)CC3	-10	1.7	-2.8*	2	1.3	711	250
N#CC1=C(N)N2C(=C(C#N)C13CCN(Cc1ccccc1)CC3)Nc1ccccc12	19	-0.43	-3.4*	2	1.3	405*	187
CCCOc1ccc(N2C(=O)CC(NCCCN3CCC(C(N)=O)CC3)C2=O)cc1 (configuration not stated)	2	0.0045	-0.11	5	1.2	·	·
N#Cc1ccc(OCc2nnc(SCC(=O)c3ccccc3)n2-c2ccccc2)cc1	·	·	·	·	1.2	·	·
Cc1sc2ncnc(NCc3ccccc3)c2c1C	·	·	·	·	1.3	·	·
O=C(CSc1ncn[nH]1)Nc1ccc(Br)cc1F	-21	0.13	-0.19	-6	1.1	·	·

Assay outcomes deposited in PubChem by several laboratories.
